ChEMBL document CHEMBL1250535, “Synthesis, anti-fungal and 1,3-β-D-glucan synthase inhibitory activities of caffeic and quinic acid derivatives” (Bioorg Med Chem, 2010)
Converted amounts (≈) assume the structure as drawn. Starred links: 1 amine or outer side, 2 acyl side, 3 side chain; linkers in the order of their positions; H or OH if unused. Positions of bridges follow the written chain, without caps; N, C: chain ends. Non-standard residues stand in square brackets, D forms with d. Residues, ends and D or L forms follow the SMILES beside them. *: point of attachment. Orn(4R-OH,5R-OH) = O=C([C@H](C[C@@H](O)[C@@H](O)N[*:3])N[*:1])[*:2]; hTyr(3S-OH,4S-OH) = N[C@H](C(=O)O)[C@H](O)[C@@H](O)c1ccc(O)cc1; Pro(3S-OH,4S-Me) = C[C@H]1CN[C@H](C(=O)O)[C@H]1O; Palmitoyl = CCCCCCCCCCCCCCCC(=O)*; Hyp = O=C(O)[C@@H]1C[C@@H](O)CN1

How the values were obtained:
Beta-1,3-glucan synthase = biological target: T1, Beta-1,3-glucan synthase (Candida albicans, UniProt O13383); experiment: Inhibition of Candida albicans 1,3 beta-D-glucan synthase
T1 sequence (O13383 whole entry): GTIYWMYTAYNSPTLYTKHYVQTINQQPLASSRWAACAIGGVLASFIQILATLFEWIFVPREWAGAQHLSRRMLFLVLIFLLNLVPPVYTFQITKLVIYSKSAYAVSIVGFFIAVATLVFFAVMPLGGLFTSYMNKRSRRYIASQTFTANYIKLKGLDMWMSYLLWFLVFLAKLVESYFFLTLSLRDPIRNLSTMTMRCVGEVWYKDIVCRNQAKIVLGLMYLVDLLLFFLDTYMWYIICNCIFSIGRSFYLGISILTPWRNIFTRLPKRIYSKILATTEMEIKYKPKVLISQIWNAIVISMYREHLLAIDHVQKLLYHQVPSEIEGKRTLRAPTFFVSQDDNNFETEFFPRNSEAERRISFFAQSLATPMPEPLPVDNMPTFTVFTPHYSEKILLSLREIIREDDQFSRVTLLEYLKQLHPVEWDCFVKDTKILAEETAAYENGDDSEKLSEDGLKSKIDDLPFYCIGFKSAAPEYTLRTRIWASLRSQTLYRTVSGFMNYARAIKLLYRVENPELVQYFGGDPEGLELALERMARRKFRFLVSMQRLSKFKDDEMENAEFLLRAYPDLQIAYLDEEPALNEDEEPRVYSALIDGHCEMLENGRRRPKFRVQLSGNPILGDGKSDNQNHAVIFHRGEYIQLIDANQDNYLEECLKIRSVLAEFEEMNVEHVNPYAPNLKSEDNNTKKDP
Method in brief: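 Membrane-bound enzyme prepared from Candida albicans. Reaction mix: 50 mM Tris–HCl pH 7.5, 0.5 mM EDTA, 25 mM KF, GTPγS, 0.75% BSA, 5.0 mM UDP-Glc, with and without test compound. Started by adding enzyme, run 20 min at 30 °C, stopped by heating 10 min at 96 °C. Glucan formed quantified by a 1,3-β-D-glucan-dependent enzyme cascade (BGSTAR kit).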

Candida albicans = experiment: Antifungal activity against Candida albicans by NCCLS method; format: functional
Method in brief: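 Broth dilution per NCCLS against Candida albicans NBRC 1594.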

Row | Compound | IC50 (Beta-1,3-glucan synthase) [µM] | MIC (Candida albicans) [µM]
1 | CCCCCCCCOc1ccc(NC(=O)[C@]2(O)C[C@@H](O)[C@@H](O)[C@H](O)C2)cc1 | > 81 | 81 (≈ 32 µg/mL)
2 | CCCCCCCCOc1ccc(NC(=O)C(NC(=O)[C@]2(O)C[C@@H](O)[C@@H](O)[C@H](O)C2)C(C)O)cc1 (some centres undefined) | > 65 | > 129
3 | CCCCCCCCOc1ccc(NC(=O)C(NC(=O)[C@]2(O)C[C@@H](O)[C@@H](O)[C@H](OC(=O)/C=C/c3ccc(O)c(O)c3)C2)C(C)O)cc1 (some centres undefined) | > 49 | 12 (≈ 7.9 µg/mL)
4 | CCCCCCCCOc1ccc(NC(=O)C(CCCN)NC(=O)[C@]2(O)C[C@@H](O)[C@@H](O)[C@H](OC(=O)/C=C/c3ccc(O)c(O)c3)C2)cc1 (some centres undefined) | 15 | 6 (≈ 4.03 µg/mL)
5 | CCCCCCCCOc1ccc(NC(=O)C(CC(=O)O)NC(=O)[C@]2(O)C[C@@H](O)[C@@H](O)[C@H](OC(=O)/C=C/c3ccc(O)c(O)c3)C2)cc1 (some centres undefined) | > 48 | 48 (≈ 32.3 µg/mL)
6 | CCCCCCCCCCCCCCCC(=O)N[C@H]1C[C@@H](O)[C@@H](O)NC(=O)[C@@H]2[C@@H](O)[C@@H](C)CN2C(=O)[C@H]([C@@H](C)O)NC(=O)[C@H]([C@H](O)[C@@H](O)c2ccc(O)cc2)NC(=O)[C@@H]2C[C@@H](O)CN2C(=O)[C@H]([C@@H](C)O)NC1=O [ACULEACIN A] (Palmitoyl-[Orn(4R-OH,5R-OH)]T[Hyp][hTyr(3S-OH,4S-OH)]T[Pro(3S-OH,4S-Me)]; lactam 1-C) | 8 | 0.23 (≈ 0.238 µg/mL)
7 | O=C(/C=C/c1ccc(O)c(O)c1)O[C@@H]1C[C@](O)(C(=O)O)C[C@@H](O)[C@H]1O [CHLOROGENIC ACID] | > 90 | > 181

Next, values leading:

Row | IC50 (Beta-1,3-glucan synthase) [µM] | MIC (Candida albicans) [µM] | Compound
8 | 52 | 27 (≈ 16.1 µg/mL) | CCCCCCCCOc1ccc(NC(=O)C(CCCNC(=O)OC(C)(C)C)NC(=O)/C=C/c2ccc(O)c(O)c2)cc1 (centres undefined)
9 | 53 | 16 (≈ 8.15 µg/mL) | CCCCCCCCOc1ccc(NC(=O)C(CCCN)NC(=O)[C@]2(O)C[C@@H](O)[C@@H](O)[C@H](O)C2)cc1 (some centres undefined)
10 | > 63 | > 125 | CCCCCCCCOc1ccc(NC(=O)C(CC(=O)O)NC(=O)[C@]2(O)C[C@@H](O)[C@@H](O)[C@H](O)C2)cc1 (some centres undefined)
11 | 22 | 4 (≈ 1.99 µg/mL) | CCCCCCCCOc1ccc(NC(=O)C(CCCN)NC(=O)/C=C/c2ccc(O)c(O)c2)cc1 (centres undefined)
12 | > 84 | 84 (≈ 32.2 µg/mL) | CCCCCCCCOc1ccc(NC(=O)/C=C/c2ccc(O)c(O)c2)cc1
13 | > 66 | 8.3 (≈ 4.02 µg/mL) | CCCCCCCCOc1ccc(NC(=O)C(NC(=O)/C=C/c2ccc(O)c(O)c2)C(C)O)cc1 (centres undefined)
14 | > 64 | 64 (≈ 31.9 µg/mL) | CCCCCCCCOc1ccc(NC(=O)C(CC(=O)O)NC(=O)/C=C/c2ccc(O)c(O)c2)cc1 (centres undefined)
15 | 37 | 15 (≈ 8.11 µg/mL) | CCCCCCCCOc1ccc(NC(=O)C(NC(=O)/C=C/c2ccc(O)c(O)c2)C(C)OC(C)(C)C)cc1 (centres undefined)
16 | 58 | 29 (≈ 16.1 µg/mL) | CCCCCCCCOc1ccc(NC(=O)C(CC(=O)OC(C)(C)C)NC(=O)/C=C/c2ccc(O)c(O)c2)cc1 (centres undefined)
17 | 41 | 14 (≈ 7.81 µg/mL) | CCCCCCCCOc1ccc(NC(=O)[C@]2(O)C[C@@H](O)[C@@H](O)[C@H](OC(=O)/C=C/c3ccc(O)c(O)c3)C2)cc1
